The results in this text go back to ChEMBL document CHEMBL4049460, “Trisubstituted Imidazoles with a Rigidized Hinge Binding Motif Act As Single Digit nM Inhibitors of Clinically Relevant EGFR L858R/T790M and L858R/T790M/C797S Mutants: An Example of Target Hopping” (J Med Chem, 2017).

The structures appear in SMILES notation. pIC50: −log10 of the molar value. In brackets after ≈: the same amount, converted by molar mass.

For data set [1], the target named is T1, Epidermal growth factor receptor (Homo sapiens, UniProt P00533, L858R/T790M). As to the kind of experiment: (§1) Inhibition of recombinant human GST-tagged EGFR L858R/T790M double mutant cytoplasmic domain expressed in baculovirus expression system preincubated for 20 mins followed by addition of [33P]-ATP measured after 2 hrs by filter-binding method.
In data set [2] the target is T2, Epidermal growth factor receptor (Homo sapiens, UniProt P00533). Put plainly: Inhibition of recombinant human GST-tagged wild type EGFR ( 668 to 1210 residues) cytoplasmic domain expressed in baculovirus expression system preincubated for 20 mins followed by addition of [33P]-ATP measured after 2 hrs by filter-binding method. The conditions noted are these: for pIC50: read-out: IC50.

The target of data set [3] is Mitogen-activated protein kinase 14 (Homo sapiens, UniProt Q16539). Put plainly: Inhibition of p38alpha MAPK (unknown origin) assessed as decrease in ATF2 phosphorylation at Thr69/71 at 1 uM after 1 hr by ELISA.
For data set [4], the target named is Epidermal growth factor receptor (Homo sapiens, UniProt P00533, C797S/L858R/T790M). Put plainly: (§2) Inhibition of recombinant human N-terminally GST-tagged EGFR L858R/T790M/C797S triple mutant expressed in baculovirus in Sf9 insect cells preincubated for 20 mins followed by addition of [33P]-ATP measured after 2 hrs by filter-binding method.
A short description of data set [5]: Solubility of the compound at pH 7.5 by UV-HPLC analysis. The conditions noted are these: buffer. Format: physicochemical. The method, boiled down:
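Solubility measured in the kinase assay buffer (pH 7.5); concentration determined by HPLC with UV detection.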

Data set [6] has as its target T3, Epidermal growth factor receptor (Homo sapiens, UniProt P00533, L858R). Put plainly: Inhibition of recombinant human GST-tagged EGFR L858R mutant cytoplasmic domain expressed in baculovirus expression system preincubated for 20 mins followed by addition of [33P]-ATP measured after 2 hrs by filter-binding method. The conditions noted are these: for pIC50: read-out: IC50.

In data set [7] the target is T2, Epidermal growth factor receptor. Put plainly: Inhibition of wild-type EGFR (unknown origin).
Data set [8] has as its target T1, Epidermal growth factor receptor. Put plainly: Inhibition of EGFR L858R/T790M double mutant (unknown origin).
Data set [9] has as its target T3, Epidermal growth factor receptor. As to the kind of experiment: Inhibition of EGFR L858R mutant (unknown origin).
The target in data set [10] is Epidermal growth factor receptor (Homo sapiens, UniProt P00533, T790M/C797S/L858R). The description is as §2.
In data set [11] the target is Epidermal growth factor receptor (Homo sapiens, UniProt P00533, T790M/L858R). Described as §1.
The subject of data set [12] is Epidermal growth factor receptor (Homo sapiens), P00533 [L858R,T790M,C797S]. Put plainly: Potency index, ratio of osimertinib IC50 to compound IC50 for recombinant human N-terminally GST-tagged EGFR L858R/T790M/C797S triple mutant expressed in baculovirus in Sf9 insect cells.
Data set [13] is filed under the species Homo sapiens. As to the kind of experiment: Selectivity ratio of IC50 for EGFR L858R/T790M double mutant (unknown origin) to IC50 for wild-type EGFR (unknown origin).

Sequence of Mitogen-activated protein kinase 14 (Q16539 whole entry): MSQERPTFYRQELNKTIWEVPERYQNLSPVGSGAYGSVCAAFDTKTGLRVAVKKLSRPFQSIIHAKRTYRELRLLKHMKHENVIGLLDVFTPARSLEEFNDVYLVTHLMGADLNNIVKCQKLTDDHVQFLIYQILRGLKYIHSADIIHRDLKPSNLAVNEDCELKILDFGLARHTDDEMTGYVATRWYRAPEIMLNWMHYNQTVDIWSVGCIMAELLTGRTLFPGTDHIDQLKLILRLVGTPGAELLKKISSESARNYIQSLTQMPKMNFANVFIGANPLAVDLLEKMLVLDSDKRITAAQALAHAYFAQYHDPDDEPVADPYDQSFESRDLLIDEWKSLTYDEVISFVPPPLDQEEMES

For the compound `OCCCCc1nc(-c2ccc(F)cc2)c(-c2ccnc3[nH]c(-c4ccccc4)cc23)[nH]1`, the pIC50 is 8.08 in [1]; over 9.52 in [2]; 8.70 in data set [3]; 8.08 in data set [4]; over 9.52 in data set [6]. In data set [5], the solubility result is “Insoluble”.
For `NCc1cccc(-c2nc(-c3ccc(F)cc3)c(-c3ccnc4[nH]c(-c5ccccc5)cc34)[nH]2)c1`, the pIC50 in data set [7] is over 9.30; in [8], 6.80; in data set [4], 6.47; in data set [9] it was over 9.30.
Consider `OCCCc1nc(-c2ccc(F)cc2)c(-c2ccnc3[nH]c(-c4ccccc4)cc23)[nH]1`, for which the pIC50 in [7] is over 9.30; in [8] it was 8.19; in [3], 8.70; in data set [4] it was 7.68; in [9] it was over 9.30.
Turning to `C=CC(=O)Nc1cccc(-c2c[nH]c3nccc(-c4[nH]c(CCCO)nc4C(F)(F)F)c23)c1`, the pIC50 in [1] is 5.73; in [2], 6.17; in data set [6], 6.53. Besides, in data set [10], the IC50 result is listed as “Not Active”.
In the case of `C=CC(=O)Nc1cccc(-c2c[nH]c3nccc(-c4[nH]c(CCCO)nc4C4CC4)c23)c1`, the IC50 result in [11] and in [10] was “Not Active” in each case. In addition, the pIC50 in [2] was 6.17; in [6], 6.59.
For the compound `C=CC(=O)Nc1cccc(-c2cc3c(-c4[nH]c(-c5ccccc5)nc4-c4ccc(F)cc4)ccnc3[nH]2)c1`, the pIC50 in [1] was 6.04; in [2], 7.36; in data set [6], 7.49.
In the same order, the values of `C=CC(=O)NCc1cccc(-c2nc(-c3ccc(F)cc3)c(-c3ccnc4[nH]c(-c5ccccc5)cc34)[nH]2)c1` are 6.58, 7.75 and 7.89.
Consider `OCCc1nc(-c2ccc(F)cc2)c(-c2ccnc3[nH]c(-c4ccccc4)cc23)[nH]1`, for which the pIC50 in data set [1] is 7.90; in [2], over 9.52; in [3], 8.40; in [4], 8.12; in data set [6], over 9.52. Also, the solubility in data set [5] (read-out: solubility) was 7 µg/mL (≈ 17.6 µM). In data set [12], the Ratio IC50 was 35.
As to `C=CC(=O)Nc1cccc(-c2c[nH]c3nccc(-c4[nH]c(-c5ccccc5)nc4-c4ccc(F)cc4)c23)c1`, the pIC50 was 6.95 in [1], 7.98 in data set [2] and 8.11 in data set [6]. For the same compound, the IC50 result in data set [10] is listed as “Not Active”.
Consider `CCC(=O)Nc1cccc(-c2c[nH]c3nccc(-c4[nH]c(CCCO)nc4C4CC4)c23)c1`, for which the IC50 entry in data set [11], in data set [2], in data set [10] and in data set [6] was “Not Active” in each case.
Consider `C=CC(=O)Nc1cccc(-c2c[nH]c3nccc(Cl)c23)c1`, for which the results for the pIC50 in [1], in data set [2] and in data set [6] were 7.17, 6.28 and 6.34, respectively.
Consider `Oc1ccc(-c2nc(-c3ccnc4[nH]c(-c5ccccc5)cc34)c(-c3ccc(F)cc3)[nH]2)cc1`, for which the results for the pIC50 in data set [1], in [2] and in [6] were 6.04, 7.31 and 7.62, respectively.
In the case of `Oc1ccc(-c2nc(-c3ccco3)c(-c3ccnc4[nH]c(-c5ccccc5)cc34)[nH]2)cc1`, the pIC50 in [1] is 5.48; in [2], 5.75; in data set [3], 6.54; in data set [6], 5.89.
On to `OCCCc1nc(-c2ccc(F)cc2)c(-c2ccnc3[nH]ccc23)[nH]1`, for which the pIC50 in data set [1] was 6.05; in [2], 7.36; in data set [3], 7.92; in data set [4], 6.03; in data set [6], 7.61. Moreover, the Ratio IC50 in data set [13] is over 130.
For `C=CC(=O)NCc1cccc(-c2cc3cccnc3[nH]2)c1`, the IC50 entry in data set [11], in data set [2], in data set [10] and in data set [6] was “Not Active” in each case.
For the compound `CCC(=O)Nc1cccc(-c2cc3c(-c4[nH]c(-c5ccccc5)nc4-c4ccc(F)cc4)ccnc3[nH]2)c1`, the pIC50 was 6.01 in data set [1], 7.57 in [2] and 7.73 in [6].
The matching figures for `C=CC(=O)NCc1cccc(-c2cc3c(-c4[nH]c(-c5ccccc5)nc4-c4ccc(F)cc4)ccnc3[nH]2)c1`: 6.17, 7.48 and 7.47.
Take `CCC(=O)Nc1cccc(-c2c[nH]c3nccc(-c4[nH]c(-c5ccccc5)nc4-c4ccc(F)cc4)c23)c1`: the IC50 entry in [11], in data set [2], in data set [10] and in data set [6] was “Not Active” in each case.
With `Oc1cccc(-c2nc(-c3ccc(F)cc3)c(-c3ccnc4[nH]c(-c5ccccc5)cc34)[nH]2)c1`, the pIC50 in data set [1] was 6.15; in data set [2] it was 7.52; in data set [3] it was 8.15; in [4], 6.11; in data set [6] it was 7.63.
Turning to `Fc1ccc(-c2nc(-c3ccccc3)[nH]c2-c2ccnc3[nH]ccc23)cc1`, the IC50 result in data set [11] and in [10] was “Not Active” throughout. For the same compound, the pIC50 was 6.15 in [2] and 6.20 in data set [6].
With `CCC(=O)Nc1cccc(-c2c[nH]c3nccc(-c4[nH]c(CCCO)nc4-c4ccc(F)cc4)c23)c1`, the pIC50 in [1] is 5.23; in data set [2] it was 6.17; in data set [6], 6.55.
Consider `Nc1cccc(-c2cc3c(-c4[nH]c(-c5ccccc5)nc4-c4ccc(F)cc4)ccnc3[nH]2)c1`, for which the figures for the negative logarithm of the IC50 (pIC50) in data set [1], in [2] and in [6] were 6.19, 7.62 and 7.81, respectively.
Turning to `Fc1ccc(-c2[nH]c(-c3ccccc3)nc2-c2ccnc3[nH]c(-c4ccccc4)cc23)cc1`, the pIC50 is 5.84 in data set [1], 6.67 in data set [2], 5.84 in data set [4] and 6.99 in data set [6].
With `Oc1ccc(-c2nc(-c3ccccc3)c(-c3ccnc4[nH]c(-c5ccccc5)cc34)[nH]2)cc1`, the pIC50 in [1] is 6.18; in [2], 7.87; in data set [3], 9.00; in [6], 7.95.
With `C=CC(=O)NCc1cccc(-c2nc(C3CC3)c(-c3ccnc4[nH]c(-c5ccccc5)cc34)[nH]2)c1`, the pIC50 in data set [1] was 4.95; in [2] it was 5.39; in data set [6], 5.41.
